For 12 compounds, cytotoxicity and Activity results are on record in ChEMBL document CHEMBL3286239, “Synthesis and biological evaluation of novel naphthalene compounds as potential antidepressant agents” (Eur J Med Chem, 2014).

Series [1] is described as follows: Cytotoxicity against human L02 cells as inhibition of cell viability at 80 uM after 24 hrs by MTT assay. The format is cell-based. Conditions: L02 cells, read-out: INH. Background: Formazan colour is commonly taken as a measure of viable cells.
Series [2] deals with PC-12. The series can be described thus: Neurorestorative activity against H2O2-induced oxidant injury in rat PC12 cells assessed as restorative rate at 20 uM measured after 48 hrs pretreated with 200 uM H2O2 for 1 hr by MTT assay. The format is functional. The essentials:
(§1)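 PC12 cells at 1×10^4/well in DMEM with 10% FBS and 5% horse serum for 24 h. Exposed to 200 μM H₂O₂ for 1 h, washed twice with PBS, then compound (10, 20 or 40 μM) in DMEM for 48 h. MTT 0.5 mg/ml final for 4 h, DMSO solubilization, A570. Restoration rate from absorbance relative to injured control; mean ± S.D. of six independent experiments.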

Series [3] is described as follows: Cytotoxicity against human HEK293 cells as inhibition of cell viability at 80 uM after 24 hrs by MTT assay. The format is cell-based. Conditions: HEK293 cells, read-out: INH.
The subject of series [4] is PC-12. The series can be described thus: Neurorestorative activity against H2O2-induced oxidant injury in rat PC12 cells assessed as restorative rate at 40 uM measured after 48 hrs pretreated with 200 uM H2O2 for 1 hr by MTT assay. The format is functional. The essentials:
as §1

The test system of series [5] is PC-12. The series can be described thus: Neurorestorative activity against H2O2-induced oxidant injury in rat PC12 cells assessed as restorative rate at 10 uM measured after 48 hrs pretreated with 200 uM H2O2 for 1 hr by MTT assay. The format is functional. The essentials:
as §1

Series [6] has as its system PC-12. Put plainly: Neuroprotective activity against rat PC12 cells assessed as protection against corticosterone- induced lesion at 1.25 uM after 1 day by MTT assay. The format is functional. In outline: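 Low-differentiated PC12 cells at 1×10^4/well in DMEM with 5% heat-inactivated horse serum and 10% FBS for 24 h. Then 200 μM corticosterone plus compound at 1.25 μM for 1 day. MTT 0.5 mg/ml final for 4 h, formazan in DMSO, A570. Protection rate = (A_drug − A_corticosterone)/A_corticosterone ×100; mean ± S.D. of six independent experiments.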

Active and inactive are the calls of the source. The calls are words filed in the database; no cut-off is given here.

For the compound `COc1ccc2cccc(CCNC(=O)C3CN(C(=O)c4ccccc4)C3)c2c1`, the cytotoxicity at 24 h, 80 µM was determined as 3.8% in series [1] and 11.9% in series [3]. Also, the results for the Activity with PC-12 [2], with PC-12 [4] and with PC-12 [5] were 6.6%, 4.6% and 2.9%, respectively. The outcome with PC-12 [6] was inactive.

In the case of `COc1ccc2cccc(CCNC(=O)C3CN(C(=O)c4ccccn4)C3)c2c1`, the cytotoxicity at 24 h, 80 µM worked out at 11.2% in series [1] and 31.8% in series [3]. The outcome in the series with PC-12 [2], in the series on PC-12 [4] and in the series with PC-12 [6] was inactive. Moreover, in the series with PC-12 [5], the Activity is recorded as 0.7%.

For the compound `COc1ccc2cccc(CCNC(=O)C3CN(C(=O)c4cc([N+](=O)[O-])cc([N+](=O)[O-])c4)C3)c2c1`, the cytotoxicity at 24 h, 80 µM came out at 15.8% in series [1] and 11.1% in series [3]. Besides, the Activity in the series with PC-12 [2] turned out to be 1.7%. Moreover, the outcome in the series on PC-12 [4], with PC-12 [5] and with PC-12 [6] was inactive.

In the case of `COc1ccc2cccc(CCNC(=O)C3CN(C(=O)c4ccc(C(F)(F)F)cc4)C3)c2c1`, the values for the cytotoxicity at 24 h, 80 µM in series [1] and in series [3] were 7.9% and 24.6%, respectively. Further, the result with PC-12 [2], in the series on PC-12 [4] and in the series with PC-12 [5] was inactive. The Activity in the series with PC-12 [6] is given as 14.6%.

For the compound `COc1ccc(OC)c(C(=O)N2CC(C(=O)NCCc3cccc4ccc(OC)cc34)C2)c1`, the cytotoxicity at 24 h, 80 µM in series [1] amounted to 1.3%; in series [3] it was 33.4%. Also, the outcome in the series on PC-12 [2], in the series with PC-12 [4] and in the series with PC-12 [5] was inactive. For the same compound, the Activity with PC-12 [6] was found to be 22.3%.

For `COc1ccc2cccc(CCNC(=O)C3CN(S(=O)(=O)N(C)C)C3)c2c1`, the cytotoxicity at 24 h, 80 µM in series [1] was 7.4%; in series [3] it was 4.6%. In addition, the Activity in the series on PC-12 [2] is 2.1%. Also, the result in the series with PC-12 [4], with PC-12 [5] and in the series with PC-12 [6] was inactive.

As to `COc1cc(OC)cc(C(=O)N2CC(C(=O)NCCc3cccc4ccc(OC)cc34)C2)c1`, the cytotoxicity at 24 h, 80 µM in series [1] and in series [3] was 13.1% in each case. Besides, the Activity with PC-12 [2] came out at 2.1%. Besides, the result with PC-12 [4], with PC-12 [5] and in the series with PC-12 [6] was inactive.

As for `COc1ccc2cccc(CCNC(=O)C3CN(S(=O)(=O)c4ccc(Cl)cc4)C3)c2c1`, the cytotoxicity at 24 h, 80 µM in series [1] is 33.6%; in series [3] it was 21.5%. The Activity was 4.5% in the series on PC-12 [2], 6.8% in the series with PC-12 [4], 4.6% in the series with PC-12 [5] and 25.3% in the series on PC-12 [6].

As to `COc1ccc2cccc(CCNC(=O)C3CN(S(=O)(=O)c4ccc(C)cc4)C3)c2c1`, the cytotoxicity at 24 h, 80 µM was found to be 2.7% in series [1] and 3.6% in series [3]. In addition, the outcome in the series with PC-12 [2], in the series with PC-12 [4], in the series with PC-12 [5] and in the series on PC-12 [6] was inactive.

As for `COc1ccc2cccc(CCNC(=O)C3CN(C(=O)OCc4ccccc4)C3)c2c1`, the cytotoxicity at 24 h, 80 µM in series [1] worked out at 12.1%; in series [3], 1%. Also, the figures for the Activity in the series on PC-12 [2], with PC-12 [4] and with PC-12 [5] were 6.6%, 7.3% and 3.2%, respectively. Besides, the outcome in the series with PC-12 [6] was inactive.

Consider `CCC(=O)N1CC(C(=O)NCCc2cccc3ccc(OC)cc23)C1`, for which the figures for the cytotoxicity at 24 h, 80 µM in series [1] and in series [3] were 2.9% and 11.2%, respectively. Moreover, the outcome with PC-12 [2], with PC-12 [5] and in the series on PC-12 [6] was inactive. Also, the Activity with PC-12 [4] is reported as 7.5%.

Take `CC#C[C@]1(O)CC[C@H]2[C@@H]3CCC4=CC(=O)CCC4=C3[C@@H](c3ccc(N(C)C)cc3)C[C@@]21C` [MIFEPRISTONE]: the Activity with PC-12 [6] worked out at 31.1%.
